Columns and labels:
[1] = In vitro half life at pH 7.4 and 37 degrees C; format: ADME; details: buffer
Outline: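 Prodrug, added as 0.5 mM DMSO stock (10 μL into 1 mL), incubated in PBS pH 7.4 at 37 °C. Release of parent drug followed by RP-HPLC. t1/2 is the time to 50% release of parent drug. Means ± SEM of three experiments.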

[2] = C max was determined; format: ADME, organism-based; details: in vivo
Outline: (§1)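 Male Sprague–Dawley rats (240–300 g, n = 5 or 3), fasted overnight, given the agent intraduodenally via duodenal cannula at a dose equivalent to 10 mg/kg parent drug, in 50% PEG (8000) or saline, 1 mL/kg. Arterial blood taken at 5 min–8 h. Plasma was ethyl acetate extracted and the parent drug quantified by RP-HPLC (UV 202 nm). Cmax/Tmax from mean profiles; AUC0–8 by linear trapezoidal rule.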

[3] = Area under curve (AUC) was determined; format: ADME; design: concentration or dose not given beside the values; outline: as §1
[4] = Bioavailability; format: ADME, organism-based; details: eutheria, in vivo
Outline: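 Rat intraduodenal dosing (dose equivalent to 10 mg/kg parent drug, 50% PEG or saline, 1 mL/kg). Plasma parent drug measured by RP-HPLC over 8 h. Bioavailability is the ratio of mean AUC0–8 (×10) against intravenous parent drug at 1 mg/kg in ethanol cosolvent via femoral vein (n = 2).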

[5] = T max was determined; format: ADME; outline: as §1

SMILES	half-life [1] [min]	Cmax [2] [ng/mL]	AUC [3] [ng·h/mL]	bioavailability [4] [%]	Tmax [5] [min]
CCCNC(=O)CCC(=O)O[C@H](C(=O)N1CSC(C)(C)[C@H]1C(=O)NC(C)(C)C)[C@H](Cc1ccccc1)NC(=O)COc1c(C)cccc1C	922				
Cc1cccc(C)c1OCC(=O)N[C@@H](Cc1ccccc1)[C@H](OC(=O)CCC(=O)NCCCN1CCOCC1)C(=O)N1CSC(C)(C)[C@H]1C(=O)NC(C)(C)C.Cl	79.5	410	1570	6.9	30
Cc1cccc(C)c1OCC(=O)N[C@@H](Cc1ccccc1)[C@H](OC(=O)CCC(=O)NCCN1CCCC1)C(=O)N1CSC(C)(C)[C@H]1C(=O)NC(C)(C)C.Cl	7.9	840	3650	16.1	15
Cc1cccc(C)c1OCC(=O)N[C@@H](Cc1ccccc1)[C@H](O)C(=O)N1CSC(C)(C)[C@H]1C(=O)NC(C)(C)C		1230	3580	15.8	5
Cc1cccc(C)c1OCC(=O)N[C@@H](Cc1ccccc1)[C@H](OC(=O)CCC(=O)NCCN1CCOCC1)C(=O)N1CSC(C)(C)[C@H]1C(=O)NC(C)(C)C.Cl	40.3	1890	5250	23.1	30
Cc1cccc(C)c1OCC(=O)N[C@@H](Cc1ccccc1)[C@H](OC(=O)CCC(=O)NCCN)C(=O)N1CSC(C)(C)[C@H]1C(=O)NC(C)(C)C.Cl	12.7	650	3980	17.5	240
Cc1cccc(C)c1OCC(=O)N[C@@H](Cc1ccccc1)[C@H](OC(=O)CCC(=O)NCc1cccnc1)C(=O)N1CSC(C)(C)[C@H]1C(=O)NC(C)(C)C.Cl	35.4	1370	6000	26.4	30
Cc1cccc(C)c1OCC(=O)N[C@@H](Cc1ccccc1)[C@H](OC(=O)CCC(=O)NCc1ccncc1)C(=O)N1CSC(C)(C)[C@H]1C(=O)NC(C)(C)C.Cl	34.9	1620	6570	29	30
Cc1cccc(C)c1OCC(=O)N[C@@H](Cc1ccccc1)[C@H](OC(=O)CCCC(=O)NCCN1CCOCC1)C(=O)N1CSC(C)(C)[C@H]1C(=O)NC(C)(C)C.Cl	2060	480	1230	5.4	30
Cc1cccc(C)c1OCC(=O)N[C@@H](Cc1ccccc1)[C@H](OC(=O)CCC(=O)NCCN1CCCCC1)C(=O)N1CSC(C)(C)[C@H]1C(=O)NC(C)(C)C.Cl	3.6				
Cc1cccc(C)c1OCC(=O)N[C@@H](Cc1ccccc1)[C@H](OC(=O)CCCC(=O)NCCN)C(=O)N1CSC(C)(C)[C@H]1C(=O)NC(C)(C)C.Cl	1240	460	2130	9.4	60
Cc1cccc(C)c1OCC(=O)N[C@@H](Cc1ccccc1)[C@H](OC(=O)CCC(=O)NCc1ccccn1)C(=O)N1CSC(C)(C)[C@H]1C(=O)NC(C)(C)C.Cl	48.5				

From ChEMBL document CHEMBL1145089, “Development of water-soluble prodrugs of the HIV-1 protease inhibitor KNI-727: importance of the conversion time for higher gastrointestinal absorption of prodrugs based on spontaneous chemical cleavage” (J Med Chem, 2003)
